Results on 1 compound are retold here after ChEMBL document CHEMBL4622973, “Discovery of Potent Small-Molecule SIRT6 Activators: Structure-Activity Relationship and Anti-Pancreatic Ductal Adenocarcinoma Activity” (J Med Chem, 2020).

Data set [1] concerns the target T1, NAD-dependent protein deacylase sirtuin-6 (Homo sapiens, UniProt Q8N6T7). Put plainly: […] in human BxPC3 cells assessed as reduction in Lin28b expression levels at 25 uM incubated for 72 hrs by Western blot analysis. The data set is classed as cell-based. The following applies: BXPC-3. A digest of the protocol:
(§1)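 Cells incubated 72 h with various compound concentrations; whole-cell RIPA lysates with protease inhibitors, BCA-normalised, separated on 12% SDS-PAGE, transferred to PVDF, blocked in 5% milk or BSA. Probed 10 h at 4 °C with antibodies to SIRT6, acetyl-H3K9/K18/K56, total H3, Lin28b, Myc, IGF2BP3, β-actin; HRP secondary, chemiluminescent detection.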

The target of data set [2] is T1, NAD-dependent protein deacylase sirtuin-6. Put plainly: Activation of N-terminal his-tagged human SIRT6 expressed in Escherichia coli M15 [pREP4] assessed as increase in deacetylation activity incubated for 2 hrs using Ac-RYQK(Myr)-AMC substrate by FDL assay relative to control.
Data set [3] is described as follows: Half life in Sprague-Dawley rat at 2 mg/kg, iv after 0.25 to 24 hrs by LC-MS/MS analysis. In kind it is ADME, organism-based. The note with it: in vivo. A digest of the protocol: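 Male Sprague-Dawley rats, 6-8 weeks old. Dosing solution of 10 (PO) or 2 (IV) mg/mL in 5% DMSO, 10% Solutol and 85% saline, pH 7. Blood taken by cardiac puncture at 0.083–24 h (PO) or 0.25–24 h (IV). Plasma levels measured by LC-MS/MS. Values are mean ± SD, n = 3.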

The nature of data set [4]: Tmax in Sprague-Dawley rat at 10 mg/kg, po after 0.083 to 24 hrs by LC-MS/MS analysis. In kind it is ADME, organism-based. The following applies: in vivo. In a few lines:
(§2)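 Male Sprague-Dawley rats, 6–8 weeks old, received a single dose of 10 mg/kg p.o. or 2 mg/kg i.v. The vehicle was 5% DMSO, 10% Solutol and 85% saline at pH 7. Blood was taken by cardiac puncture at 0.083–24 h (p.o.) or 0.25–24 h (i.v.), and plasma was measured by LC-MS/MS. Values are mean ± SD, n = 3.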

Data set [5] can be described thus: Volume of distribution at steady state in Sprague-Dawley rat at 2 mg/kg, iv after 0.25 to 24 hrs by LC-MS/MS analysis. In kind it is ADME, organism-based. The note with it: in vivo. A digest of the protocol: as §2
The test system of data set [6] is BXPC-3. In words: Induction of cell cycle arrest in human BxPC3 cells assessed as increase in accumulation at G2 phase incubated for 48 hrs by propidium iodide staining based flow cytometry. The data set is classed as functional. In a few lines: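 PANC-1 and BXPC-3 cells in 6-well plates treated with a concentration series for 48 h. Stained with 50 µg/mL propidium iodide for 30 min in the dark. DNA content analysed by flow cytometry for cell-cycle phase distribution.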
In general terms: A flow cytometer gives signals particle by particle.

The subject of a further data set is MIA PaCa-2. In words: Inhibition of cell migration of human MIAPaCa2 cells at 10 umol/L incubated for 24 hrs by inverted microscopy relative to control. The data set is classed as functional. The following applies: MIA PaCa-2, 24 h. In a few lines: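 PDAC cells are grown to a confluent monolayer at 37 °C in 5% CO2. The monolayer is scratched with a 200 μL pipette tip to make a gap of constant width, then washed with PBS. Cells are exposed to a range of compound concentrations. They are imaged by inverted microscope after 24 h. Migrated cells are counted by hand, and inhibition is expressed relative to untreated wells (100%).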

For another data set, the target named is Histone deacetylase 4 (Homo sapiens, UniProt P56524). Put plainly: Inhibition of HDAC4 (unknown origin) by FDL assay. A digest of the protocol:
(§3)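 Selectivity testing by FDL assay at concentrations up to 200 µM. SIRT1-2 assays run by an outside contract provider. Values reported as IC50.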

In another data set the test system is PANC-1. In words: Antiproliferative activity against human PANC1 cells assessed as reduction in cell viability incubated for 72 hrs by MTT assay. In kind it is functional, cell-based. A digest of the protocol:
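PDAC cells grown in DMEM or RPMI1640 with 10% FBS and penicillin/streptomycin at 37 °C, 5% CO2. Plated in triplicate, then treated with a concentration series for 72 h. Viability read by MTT. IC50 calculated from dose-response curves.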

Data set [7] deals with T1, NAD-dependent protein deacylase sirtuin-6. In words: […] in human BxPC3 cells assessed as reduction in H3K56ac levels incubated for 72 hrs by Western blot analysis. In kind it is cell-based. The following applies: BXPC-3. A digest of the protocol: as §1
Data set [8] shares this target. In words: In-vivo activation of SIRT6 in BALB/c nude mouse xenografted with human PANC1 cells assessed as reduction in H3K9Ac expression at 150 mg/kg/day, po for 30 days by IHC analysis. In kind it is functional, organism-based. The following applies: PANC-1. In a few lines: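 Female BALB/c nude mice (6–8 weeks) bearing subcutaneous PANC-1 xenografts (5×10⁶–1×10⁷ cells, right flank), randomised at 130–150 mm³ tumours; oral dosing daily for 30 days versus vehicle (n=6). Tumour tissue stained by immunohistochemistry.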

Data set [9] can be described thus: Oral bioavailability in Sprague-Dawley rat at 10 mg/kg after 0.083 to 24 hrs by LC-MS/MS analysis. In kind it is ADME, organism-based. The following applies: in vivo. In a few lines: as §2
Data set [10] concerns the target Protein deacetylase HDAC6 (Homo sapiens, UniProt Q9UBN7). In words: Inhibition of HDAC6 (unknown origin) by FDL assay. A digest of the protocol: as §3
Data set [11] has as its system BXPC-3. In words: Antiproliferative activity against human BxPC3 cells at 3.3 to 10 uM incubated for 24 hrs by EdU incorporation assay. In kind it is functional, cell-based. A digest of the protocol:
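Cells seeded per well at 8000 (BXPC-3) or 4600 (PANC-1), then treated with a concentration series for 24 h. EdU incorporation detected with an EdU-Apollo kit, with Hoechst counterstain. EdU-positive cells counted by high-content imaging across 10 fields.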

Data set [12] has as its target NAD-dependent protein deacylase sirtuin-5, mitochondrial (Homo sapiens, UniProt Q9NXA8). In words: Inhibition of SIRT5 (unknown origin) by FDL assay. In a few lines: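 SIRT3 and SIRT5 tested by an outsourced FDL fluorogenic deacetylase assay, each from a different contract provider. The IC50 was determined for each enzyme, with concentrations going up to 200 μM.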

The species named for the next data set is Homo sapiens. In words: Selectivity index, ratio of IC50 for SIRT1 (unknown origin) to EC1.5 for N-terminal his-tagged human SIRT6 expressed in Escherichia coli M15 [pREP4].
Another data set relates to NCI-H446. Put plainly: Antiproliferative activity against human NCI-H446 cells assessed as reduction in cell viability incubated for 72 hrs by MTT assay. The data set is classed as functional, cell-based. In general terms: Tetrazolium dyes change colour on reduction, which living cells bring about.
For a further data set, the system named is HepG2. Put plainly: Antiproliferative activity against human HepG2 cells assessed as reduction in cell viability incubated for 72 hrs by MTT assay. In kind it is functional, cell-based.
The target in data set [13] is T1, NAD-dependent protein deacylase sirtuin-6. In words: Binding affinity to N-terminal his-tagged human SIRT6 expressed in Escherichia coli M15 [pREP4] by SPR assay. For orientation: SPR reads the build-up and loss of mass on a sensor chip optically.
The target is the same in data set [14]. In words: Activation of N-terminal his-tagged human SIRT6 expressed in Escherichia coli M15 [pREP4] assessed as increase in peptide demyristoylation incubated for 120 mins using Ac-EALPKK(Myr)-AMC substrate by HPLC analysis. A digest of the protocol:
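SIRT6 (10 μM) incubated with 100 μM Ac-EALPKK(Myr)-AMC, 3 mM NAD⁺ in assay buffer, with DMSO or 25 μM compound, 37 °C for 2 h. Quenched with 100 mM HCl/160 mM acetic acid at 37 °C for 30 min, centrifuged, supernatant analysed by reverse-phase C18 HPLC, water/acetonitrile with 0.1% TFA.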

Data set [15] is described as follows: Tmax in Sprague-Dawley rat at 2 mg/kg, iv after 0.25 to 24 hrs by LC-MS/MS analysis. The data set is classed as ADME, organism-based. The note with it: in vivo. In a few lines: as §2

Each structure is given as a SMILES string. Calls of active or inactive are those of the source. No cut-off for these calls is given here.

T1 sequence (Q8N6T7 whole entry): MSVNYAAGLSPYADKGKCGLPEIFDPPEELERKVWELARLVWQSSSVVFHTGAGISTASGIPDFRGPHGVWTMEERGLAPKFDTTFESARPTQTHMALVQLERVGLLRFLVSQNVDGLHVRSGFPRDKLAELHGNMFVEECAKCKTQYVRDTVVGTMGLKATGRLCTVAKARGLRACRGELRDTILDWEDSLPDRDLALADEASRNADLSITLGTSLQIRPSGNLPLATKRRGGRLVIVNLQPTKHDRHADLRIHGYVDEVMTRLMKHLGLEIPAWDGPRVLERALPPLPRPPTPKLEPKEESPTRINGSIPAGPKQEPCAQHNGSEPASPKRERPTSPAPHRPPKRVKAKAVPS
Protein deacetylase HDAC6, sequence (Q9UBN7 whole entry): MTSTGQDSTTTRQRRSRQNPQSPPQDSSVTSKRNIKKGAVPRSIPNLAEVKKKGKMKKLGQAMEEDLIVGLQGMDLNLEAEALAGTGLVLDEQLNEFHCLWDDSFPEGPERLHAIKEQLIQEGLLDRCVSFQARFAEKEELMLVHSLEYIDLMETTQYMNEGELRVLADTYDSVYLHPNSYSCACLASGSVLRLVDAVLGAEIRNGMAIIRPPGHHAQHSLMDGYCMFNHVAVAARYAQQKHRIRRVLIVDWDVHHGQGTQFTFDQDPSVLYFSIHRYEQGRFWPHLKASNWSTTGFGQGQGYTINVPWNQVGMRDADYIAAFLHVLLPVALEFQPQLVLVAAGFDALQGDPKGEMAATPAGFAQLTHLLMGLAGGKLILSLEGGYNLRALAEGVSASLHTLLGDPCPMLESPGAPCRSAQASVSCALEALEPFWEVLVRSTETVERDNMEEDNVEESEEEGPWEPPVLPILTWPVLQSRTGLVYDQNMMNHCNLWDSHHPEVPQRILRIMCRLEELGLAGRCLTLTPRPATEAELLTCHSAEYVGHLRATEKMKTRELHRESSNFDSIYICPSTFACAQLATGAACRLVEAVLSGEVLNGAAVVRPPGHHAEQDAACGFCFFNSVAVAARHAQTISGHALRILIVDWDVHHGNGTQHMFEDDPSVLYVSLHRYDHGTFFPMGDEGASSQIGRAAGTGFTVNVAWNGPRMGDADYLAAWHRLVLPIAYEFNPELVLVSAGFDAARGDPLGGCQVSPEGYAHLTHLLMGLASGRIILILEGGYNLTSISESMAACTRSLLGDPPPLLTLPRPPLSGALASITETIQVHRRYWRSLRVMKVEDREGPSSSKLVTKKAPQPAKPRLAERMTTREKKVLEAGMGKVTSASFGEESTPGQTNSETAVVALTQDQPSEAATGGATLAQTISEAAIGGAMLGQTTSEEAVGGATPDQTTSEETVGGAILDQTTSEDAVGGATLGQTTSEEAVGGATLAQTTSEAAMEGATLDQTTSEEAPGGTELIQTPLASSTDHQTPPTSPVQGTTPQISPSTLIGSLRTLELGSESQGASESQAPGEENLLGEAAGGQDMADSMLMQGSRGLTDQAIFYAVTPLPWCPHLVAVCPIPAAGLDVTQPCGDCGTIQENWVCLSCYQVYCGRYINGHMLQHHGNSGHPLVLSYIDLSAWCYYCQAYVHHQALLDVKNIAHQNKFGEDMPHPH
NAD-dependent protein deacylase sirtuin-5, mitochondrial, sequence (Q9NXA8 whole entry): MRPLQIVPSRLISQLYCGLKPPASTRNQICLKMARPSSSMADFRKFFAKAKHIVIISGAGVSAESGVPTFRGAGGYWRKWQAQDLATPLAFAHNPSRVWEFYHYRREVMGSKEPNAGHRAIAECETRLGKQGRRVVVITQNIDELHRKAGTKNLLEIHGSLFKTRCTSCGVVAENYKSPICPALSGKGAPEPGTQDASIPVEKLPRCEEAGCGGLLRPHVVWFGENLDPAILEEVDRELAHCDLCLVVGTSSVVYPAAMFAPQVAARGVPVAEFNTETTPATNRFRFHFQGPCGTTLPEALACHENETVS
Histone deacetylase 4, sequence (P56524 whole entry): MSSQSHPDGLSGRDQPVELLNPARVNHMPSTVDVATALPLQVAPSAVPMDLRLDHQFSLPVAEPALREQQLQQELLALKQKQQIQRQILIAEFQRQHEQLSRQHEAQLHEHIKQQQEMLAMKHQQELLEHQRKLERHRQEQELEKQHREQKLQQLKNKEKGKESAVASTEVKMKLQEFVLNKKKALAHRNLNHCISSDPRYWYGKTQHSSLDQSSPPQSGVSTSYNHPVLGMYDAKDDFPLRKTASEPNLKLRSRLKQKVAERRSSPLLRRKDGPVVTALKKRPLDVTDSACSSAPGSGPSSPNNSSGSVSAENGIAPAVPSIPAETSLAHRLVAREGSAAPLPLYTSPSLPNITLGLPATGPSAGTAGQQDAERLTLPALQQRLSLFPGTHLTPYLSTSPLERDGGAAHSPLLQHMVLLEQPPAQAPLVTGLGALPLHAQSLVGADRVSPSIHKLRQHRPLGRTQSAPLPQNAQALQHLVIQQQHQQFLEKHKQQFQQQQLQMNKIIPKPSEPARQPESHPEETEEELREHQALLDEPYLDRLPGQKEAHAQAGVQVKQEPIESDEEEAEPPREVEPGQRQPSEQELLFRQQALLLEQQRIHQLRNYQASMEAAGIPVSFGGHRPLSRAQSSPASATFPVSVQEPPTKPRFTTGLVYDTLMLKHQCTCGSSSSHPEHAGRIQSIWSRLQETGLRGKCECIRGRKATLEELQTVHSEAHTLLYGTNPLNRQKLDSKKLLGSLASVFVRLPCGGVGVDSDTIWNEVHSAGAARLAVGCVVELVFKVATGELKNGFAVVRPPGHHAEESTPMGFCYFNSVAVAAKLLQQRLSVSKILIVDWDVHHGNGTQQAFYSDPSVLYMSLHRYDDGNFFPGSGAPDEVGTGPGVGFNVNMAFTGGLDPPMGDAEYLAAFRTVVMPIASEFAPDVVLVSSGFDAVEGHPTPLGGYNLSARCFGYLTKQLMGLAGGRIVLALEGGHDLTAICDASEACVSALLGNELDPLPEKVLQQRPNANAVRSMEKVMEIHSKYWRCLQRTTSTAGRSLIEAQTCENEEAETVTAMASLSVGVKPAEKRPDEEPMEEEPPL

Usually inhibition stands for the change of the read-out against control, counted positive when it falls. As a reminder, the EC50 is the concentration needed to bring the measured effect to its halfway point. Broadly, the Tmax is the time at which the peak concentration occurs. Broadly, the Vdss is a proportionality between amount in the body and measured concentration, not a real space. The low end stands for confinement near the circulation, the high end for extensive tissue distribution. One may read the IC50 as the concentration that inhibits the measured activity by half. The term bioavailability denotes the share of a dose that reaches the circulation, judged against a reference dose that is usually intravenous. Higher therefore signals much systemic uptake. By Kd is commonly meant the constant that tells how readily two partners part at equilibrium. Regarding `O=C(NC(c1ccccc1)c1ccccc1)c1cc(-c2cc3ccccc3o2)nc2ccccc12`, the inhibition result in data set [1] was “Active”. Further, the EC1.5 in data set [2] was found to be 0.49 µM. For the same compound, in data set [2], the EC50 came to 5.49 µM. In [3], the t1/2 came to 9.06 h. Moreover, the figures for the Tmax in [4] and in data set [15] were 2 h and 4.8 min, respectively. The same compound registered a Vdss in [5] of 1112.8 L/kg. The Activity entry with BXPC-3 [6] and with PANC-1 was “Dose-dependent effect” throughout. Besides, in the data set with MIA PaCa-2, at 10 µM the inhibition was 57.2%. The IC50 against Histone deacetylase 4 is over 200 µM; with PANC-1 (PANC-1, 72 h), 4.13 µM; in data set [10], over 200 µM; in data set [12], over 200 µM. In addition, in data set [7], the inhibition entry was “Dose-dependent effect”. Further, the result (in [8]; in the data set with BXPC-3 [11]; in the data set on NCI-H446; in the data set with HepG2; in [14]) was Active. In [9], this compound yielded a bioavailability of 4.24%. Further, in the data set listed under Homo sapiens, the Ratio is 300. In addition, in data set [13], the Kd was determined as 5.52 µM.
